From ChEMBL document CHEMBL1148390, “Structural analysis and optimization of NK(1) receptor antagonists through modulation of atropisomer interconversion properties” (J Med Chem, 2004)

Assays:
[1] = system: Substance-P receptor (Oryctolagus cuniculus); experiment: In vitro binding affinity towards Tachykinin receptor 1 was determined using rabbit pulmonary artery tissues
[2] = molecular target: T1, Substance-K receptor (Oryctolagus cuniculus) (UniProt P79218); experiment: In vitro binding affinity towards Tachykinin receptor 2 using rabbit pulmonary artery tissues
T1 sequence (whole entry): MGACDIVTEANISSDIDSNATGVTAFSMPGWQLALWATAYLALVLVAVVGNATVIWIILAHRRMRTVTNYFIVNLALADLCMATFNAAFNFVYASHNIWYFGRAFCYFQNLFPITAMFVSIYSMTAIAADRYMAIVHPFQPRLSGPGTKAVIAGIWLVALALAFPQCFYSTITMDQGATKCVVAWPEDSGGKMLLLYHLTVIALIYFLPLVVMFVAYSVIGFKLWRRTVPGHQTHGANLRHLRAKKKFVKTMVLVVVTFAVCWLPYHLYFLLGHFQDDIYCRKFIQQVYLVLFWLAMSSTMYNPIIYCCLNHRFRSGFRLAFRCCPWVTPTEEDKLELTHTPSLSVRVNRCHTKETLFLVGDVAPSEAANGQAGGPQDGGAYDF
Method in brief: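 Functional antagonism in isolated rabbit pulmonary artery (n = 2–6), reported as pKB. NK1 tested against agonist ASMSP with antagonist at 1 nM, or at 100 nM where antagonism was not purely competitive; NK2 tested against agonist BANK with antagonist at 1 μM. Where antagonism was not purely competitive, activity was taken as percent inhibition = 100 – maximum relaxation as % of control.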

[3] = Bioavailability was measured in dogs after an oral dose of 10 uM/kg; type: ADME, organism-based, Canis lupus familiaris; details: dog, in vivo, read-out: Bioavailabiility
Method in brief: (§1)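 Dogs (n = 3) dosed orally at 10–100 μmol/kg as a solution in 75% polyethylene glycol 400 in normal saline; iv bolus comparison at 1–10 μmol/kg. Blood taken via surgically implanted cannula or by venipuncture over 24 h; plasma analysed for unchanged compound by LC–MS.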

[4] = Area under plasma concentration time curve was measured in dogs after an oral dose of 10 uM/kg; type: ADME, organism-based, Canis lupus familiaris; details: dog
Method in brief: as §1

Neuromedin-K receptor = molecular target: T2, Neuromedin-K receptor (Homo sapiens, UniProt P29371); experiment: In vitro binding affinity towards human Tachykinin receptor 3 was determined by using [125I]MePhe-NKB as a radioligand
T2 sequence (P29371 whole entry): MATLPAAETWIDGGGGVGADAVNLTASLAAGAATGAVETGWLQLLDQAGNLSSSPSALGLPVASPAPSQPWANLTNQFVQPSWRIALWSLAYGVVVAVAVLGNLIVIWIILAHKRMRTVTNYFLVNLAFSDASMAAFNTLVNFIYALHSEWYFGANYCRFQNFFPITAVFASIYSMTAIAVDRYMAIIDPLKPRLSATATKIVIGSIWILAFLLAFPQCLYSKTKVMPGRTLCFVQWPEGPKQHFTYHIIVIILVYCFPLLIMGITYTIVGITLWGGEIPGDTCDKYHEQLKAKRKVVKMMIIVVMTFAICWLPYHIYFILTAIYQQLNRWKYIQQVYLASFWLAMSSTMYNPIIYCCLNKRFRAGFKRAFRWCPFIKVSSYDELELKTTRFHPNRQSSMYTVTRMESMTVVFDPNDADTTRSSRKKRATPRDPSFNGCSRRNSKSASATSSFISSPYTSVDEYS
Method in brief: (§2)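 Human tachykinin receptors stably expressed in mouse erythroleukemia (MEL) cells; NK3 construct differs from genomic sequence at AA439 (Cys vs Phe). Radioligand displacement: [3H]SP for NK1, [125I]NKA for NK2, [125I]MePheNKB for NK3; n ≥ 2 determinations.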

Gerbillinae = experiment: Percent inhibitory activity against ASMSP induced foot tapping response in gerbils after oral dose of 5 uM/kg; type: functional
Method in brief: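 Gerbils given antagonist orally at 5 μmol/kg 6 h before central (CNS) administration of ASMSP (100 pmol). Foot-tapping response compared with vehicle-only control animals; result expressed as percent inhibition.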

[5] = Maximum plasma concentration was measured in dogs after an oral dose of 10 umol/kg; type: ADME, organism-based, Canis lupus familiaris; set-up: dose 10 umol/kg, route oral; details: dog
Method in brief: as §1

Substance-P receptor = Substance-P receptor (Homo sapiens, UniProt P25103); experiment: In vitro binding affinity towards human Tachykinin receptor 1 was determined by using [3H]SP as a radioligand
Method in brief: as §2

[6] = Time for maximum plasma concentration was measured in dogs after an oral dose of 10 uM/kg; type: ADME, organism-based, Canis lupus familiaris; details: dog
Method in brief: as §1

Substance-K receptor = molecular target: T3, Substance-K receptor (Homo sapiens, UniProt P21452); experiment: In vitro binding affinity towards human Tachykinin receptor 2 was determined by using [125I]NKA as a radioligand
T3 sequence (P21452 whole entry): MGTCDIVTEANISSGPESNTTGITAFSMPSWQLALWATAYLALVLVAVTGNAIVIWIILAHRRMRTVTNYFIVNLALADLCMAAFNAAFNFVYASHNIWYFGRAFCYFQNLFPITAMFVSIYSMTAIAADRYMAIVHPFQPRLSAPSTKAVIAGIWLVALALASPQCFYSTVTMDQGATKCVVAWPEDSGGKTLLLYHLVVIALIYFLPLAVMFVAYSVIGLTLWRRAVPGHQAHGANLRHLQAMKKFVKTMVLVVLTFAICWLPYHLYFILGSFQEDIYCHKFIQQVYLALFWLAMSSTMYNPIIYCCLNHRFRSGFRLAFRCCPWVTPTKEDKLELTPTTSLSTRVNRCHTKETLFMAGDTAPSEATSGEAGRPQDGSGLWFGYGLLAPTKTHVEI
Method in brief: as §2

[7] = Half-life was measured in dogs after an oral dose of 10 uM/kg; type: ADME, organism-based, Canis lupus familiaris; details: dog, in vivo
Method in brief: as §1

Sequence of Substance-P receptor (P25103 whole entry): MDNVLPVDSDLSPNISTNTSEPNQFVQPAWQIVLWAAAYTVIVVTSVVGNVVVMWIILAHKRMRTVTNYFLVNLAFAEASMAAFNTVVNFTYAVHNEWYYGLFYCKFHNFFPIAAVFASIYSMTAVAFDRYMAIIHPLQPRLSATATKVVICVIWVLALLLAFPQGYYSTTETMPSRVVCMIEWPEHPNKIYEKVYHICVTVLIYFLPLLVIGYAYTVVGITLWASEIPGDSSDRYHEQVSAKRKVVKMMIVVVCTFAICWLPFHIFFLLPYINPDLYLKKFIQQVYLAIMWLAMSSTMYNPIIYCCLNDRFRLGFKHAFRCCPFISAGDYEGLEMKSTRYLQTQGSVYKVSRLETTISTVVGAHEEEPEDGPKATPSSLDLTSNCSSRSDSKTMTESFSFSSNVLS

Row | SMILES | pKB [2] | Ki (Substance-P receptor) | Ki (Substance-K receptor) | Inhibition (Gerbillinae) | further results
1 | CC(C)Cc1c(C#N)cc2ccccc2c1C(=O)N(C)C[C@@H](CCN1CCC(c2ccccc2[S@+](C)[O-])CC1)c1ccc(Cl)c(Cl)c1 | 6.35 |  |  |  | pKB [1]: 7.23
2 | CCCc1c(C#N)cc2ccccc2c1C(=O)N(C)C[C@@H](CCN1CCC(c2ccccc2[S@+](C)[O-])CC1)c1ccc(Cl)c(Cl)c1 | 6.72 |  |  |  | pKB [1]: 7.8
3 | CN(C[C@@H](CCN1CCC(c2ccccc2[S@+](C)[O-])CC1)c1ccc(Cl)c(Cl)c1)C(=O)c1c(-c2ccccc2)c(C#N)cc2ccccc12 | 7.27 |  |  |  | pKB [1]: 7.39
4 | CN(C[C@@H](CCN1CCC(c2ccccc2[S@+](C)[O-])CC1)c1ccc(Cl)c(Cl)c1)C(=O)c1cc(C#N)cc2ccccc12 | 8.3 |  |  |  | 
5 | Cc1c(C#N)cc2ccccc2c1C(=O)N(C)C[C@@H](CCN1CCC(c2ccccc2[S@+](C)[O-])CC1)c1ccc(Cl)c(Cl)c1 | 7.1 |  |  |  | pKB [1]: 9.06
6 | CCc1c(C#N)cc2ccccc2c1C(=O)N(C)C[C@@H](CCN1CCC(c2ccccc2[S@+](C)[O-])CC1)c1ccc(Cl)c(Cl)c1 (stereo in doubt; 3) [listing 1 of 2 here] |  | 1.24 nM | 37 nM | 33% | bioavailability [3]: 37.3%; AUC [4]: 6130 ng·h/mL; Ki (Neuromedin-K receptor): 97 nM; Cmax [5]: 662 ng/mL; Tmax [6]: 4 h; half-life [7]: 5.9 h
7 | CCc1c(C#N)cc2ccccc2c1C(=O)N(C)C[C@@H](CCN1CCC(c2ccccc2[S@+](C)[O-])CC1)c1ccc(Cl)c(Cl)c1 (stereo in doubt; 3) [listing 2 of 2 here] | 7.31 |  |  |  | 
8 | CCc1c(C#N)cc2ccccc2c1C(=O)N(C)C[C@@H](CCN1CCC(c2ccccc2[S@+](C)[O-])CC1)c1ccc(Cl)c(Cl)c1 (stereo in doubt; form 1) [listing 1 of 2 here] |  | 1.71 nM | 23 nM | 1.4% | 
9 | CCc1c(C#N)cc2ccccc2c1C(=O)N(C)C[C@@H](CCN1CCC(c2ccccc2[S@+](C)[O-])CC1)c1ccc(Cl)c(Cl)c1 (stereo in doubt; form 1) [listing 2 of 2 here] | 7.11 |  |  |  | 

More lines, main results first:

Row | pKB [2] | Ki (Substance-P receptor) | Ki (Substance-K receptor) | SMILES | Inhibition (Gerbillinae) | further results
10 |  | 6.94 nM | 33 nM | CCc1c(C#N)cc2ccccc2c1C(=O)N(C)C[C@@H](CCN1CCC(c2ccccc2[S@+](C)[O-])CC1)c1ccc(Cl)c(Cl)c1 (stereo in doubt; form 2) [listing 1 of 2 here] | 91% | 
11 | 6.25 |  |  | CCc1c(C#N)cc2ccccc2c1C(=O)N(C)C[C@@H](CCN1CCC(c2ccccc2[S@+](C)[O-])CC1)c1ccc(Cl)c(Cl)c1 (stereo in doubt; form 2) [listing 2 of 2 here] |  | 
12 |  | 2.94 nM | 22 nM | CCc1c(C#N)cc2ccccc2c1C(=O)N(C)C[C@@H](CCN1CCC(c2ccccc2[S@+](C)[O-])CC1)c1ccc(Cl)c(Cl)c1 (stereo in doubt; form 3) [listing 1 of 2 here] | 0.3% | 
13 | 6.83 |  |  | CCc1c(C#N)cc2ccccc2c1C(=O)N(C)C[C@@H](CCN1CCC(c2ccccc2[S@+](C)[O-])CC1)c1ccc(Cl)c(Cl)c1 (stereo in doubt; form 3) [listing 2 of 2 here] |  | 
14 |  | 0.4 nM | 35 nM | CCc1c(C#N)cc2ccccc2c1C(=O)N(C)C[C@@H](CCN1CCC(c2ccccc2[S@+](C)[O-])CC1)c1ccc(Cl)c(Cl)c1 (stereo in doubt; form 4) | 13% | 
